# The source made the active and inactive calls. The calls are words filed in the database; no cut-off is given here.
# Columns and labels:
# [1] = target: T1, P2X purinoceptor 7 (Homo sapiens) (UniProt Q99572); test: Antagonist activity at P2X7R in human THP1 cells assessed as inhibition of LPS and BzATP-induced mature form of IL-1beta expression in cells supernatant at 10^-6 mol/L pretreated with compound followed by LPS/BzATP addition and measured after 2 to 6 hrs by Western blot analysis; type: cell-based; conditions: THP-1
# T1 sequence (whole entry): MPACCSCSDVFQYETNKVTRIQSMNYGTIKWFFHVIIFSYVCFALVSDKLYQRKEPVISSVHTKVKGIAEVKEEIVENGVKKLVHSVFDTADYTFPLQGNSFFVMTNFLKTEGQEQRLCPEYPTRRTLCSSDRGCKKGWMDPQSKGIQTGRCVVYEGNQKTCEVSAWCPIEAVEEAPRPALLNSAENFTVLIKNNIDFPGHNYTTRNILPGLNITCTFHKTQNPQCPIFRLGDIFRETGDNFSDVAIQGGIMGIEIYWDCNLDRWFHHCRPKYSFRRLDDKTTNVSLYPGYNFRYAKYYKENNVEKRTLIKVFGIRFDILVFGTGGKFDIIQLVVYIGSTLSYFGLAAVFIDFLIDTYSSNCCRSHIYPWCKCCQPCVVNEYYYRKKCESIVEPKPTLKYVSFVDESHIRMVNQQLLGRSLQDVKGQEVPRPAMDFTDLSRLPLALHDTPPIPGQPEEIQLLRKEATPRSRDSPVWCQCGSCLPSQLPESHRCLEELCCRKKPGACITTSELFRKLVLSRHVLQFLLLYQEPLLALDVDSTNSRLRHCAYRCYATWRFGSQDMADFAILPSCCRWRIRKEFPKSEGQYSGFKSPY
# [2] = target: T1, P2X purinoceptor 7 (Homo sapiens); test: Antagonist activity at P2X7R in human THP1 cells assessed as inhibition of LPS and BzATP-induced mature form of IL-1beta expression in whole cell extract at 10^-6 mol/L pretreated with compound followed by LPS/BzATP addition and measured after 2 to 6 hrs by Western blot analysis; type: cell-based; conditions: THP-1
# [3] = target: T1, P2X purinoceptor 7 (Homo sapiens); test: Antagonist activity at P2X7R in human THP1 cells assessed as inhibition of LPS and BzATP-induced cell death at 10^-6 mol/L pretreated with compound followed by LPS/BzATP addition and measured after 4 hrs by sytox green dye based flow cytometry; conditions: THP-1
# [4] = target: T1, P2X purinoceptor 7 (Homo sapiens); test: Antagonist activity at P2X7R in human THP1 cells assessed as inhibition of LPS and BzATP-induced cell death at 10^-6 mol/L pretreated with compound followed by LPS/BzATP addition and measured after 6 hrs by sytox green dye based flow cytometry; conditions: THP-1
# [5] = target: T1, P2X purinoceptor 7 (Homo sapiens); test: Antagonist activity at P2X7R in human THP1 cells assessed as inhibition of LPS and BzATP-induced ROS production at 10^-6mol/L pretreated with compound followed by LPS/BzATP addition and measured after 4 hrs by kinetic chemiluminescence based fluorometric analysis; type: cell-based; conditions: THP-1
# How it was run: (§1)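 Differentiated THP-1 macrophages (10^5 cells, RPMI 1640 + 10% FBS) pretreated with antagonist at 10^-6 mol/L before LPS (10 μmol/L) and BzATP (70 μmol/L), 37 °C, 5% CO2; ROS detected as luminol (50 μM)/horseradish peroxidase (50 μg/mL) chemiluminescence on a fluorometer; H2O2 without cells as positive control.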
# [6] = target: T1, P2X purinoceptor 7 (Homo sapiens); test: Antagonist activity at P2X7R in human THP1 cells assessed as inhibition of LPS and BzATP-induced ROS production at 10^-6mol/L pretreated with compound followed by LPS/BzATP addition and measured after 5 hrs by kinetic chemiluminescence based fluorometric analysis; type: cell-based; conditions: THP-1; how it was run: as §1
# [7] = target: T1, P2X purinoceptor 7 (Homo sapiens); test: Antagonist activity at P2X7R in human THP1 cells assessed as inhibition of LPS and BzATP-induced ROS production at 10^-6mol/L pretreated with compound followed by LPS/BzATP addition and measured after 6 hrs by kinetic chemiluminescence based fluorometric analysis; type: cell-based; conditions: THP-1; how it was run: as §1
# [8] = tested on: Mus musculus; test: Antiinflammatory activity against DSS-induced colitis C57BL/6J mouse model assessed as body weight loss at 2.5 mg/kg, ip administered daily and measured for 15 days relative to placebo-treated control; type: functional
# How it was run: (§2)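 DSS colitis in WT mice: 3.8% DSS in drinking water days 1–5, then tap water for 10 days; compound 2.5 mg/kg given i.p. daily in 10% DMSO/PBS; cohorts of 10 mice per group, placebo as comparator; weight loss and clinical disease score tracked; colon sections at day 14 stained with H&E and histologically scored; data as mean ± SEM.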
# [9] = tested on: Mus musculus; test: Antiinflammatory activity against DSS-induced colitis C57BL/6J mouse model assessed as reduction in diarrhea at 2.5 mg/kg, ip administered daily and measured for 15 days; type: functional, organism-based; how it was run: as §2
# [10] = tested on: Mus musculus; test: Antiinflammatory activity against DSS-induced colitis C57BL/6J mouse model assessed as reduction in rectal bleeding at 2.5 mg/kg, ip administered daily and measured for 15 days; type: functional, organism-based; how it was run: as §2
# [11] = tested on: Mus musculus; test: Antiinflammatory activity against DSS-induced colitis C57BL/6J mouse model assessed as reduction in DAI score at 2.5 mg/kg, ip administered daily and measured for 15 days; type: functional; conditions: 360 h; how it was run: as §2
# [12] = tested on: Mus musculus; test: Antiinflammatory activity against DSS-induced colitis C57BL/6J mouse model assessed as areas of normal colonic mucosa with straight and larger crypts on muscularis mucosa at 2.5 mg/kg, ip administered daily and measured after day 14 by hematoxylin and eosin staining based microscopic analysis; type: functional, organism-based; how it was run: as §2
# [13] = tested on: Mus musculus; test: Antiinflammatory activity against DSS-induced colitis C57BL/6J mouse model assessed as decrease in inflammation level in colon at 2.5 mg/kg, ip administered daily and measured after day 14 by hematoxylin and eosin staining based microscopic analysis; type: functional; conditions: 336 h; how it was run: as §2
# [14] = Drug metabolism in human liver microsomes assessed as metabolite N-[(2,4-dichlorophenyl)methyl]-5-oxo-pyrrolidine-2-carboxamide formation at 0.2 mg/ml incubated for 60 mins by UPLC-MS/MS analysis; type: ADME, Microsome; conditions: 1 h
# How it was run: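 Human liver microsomes (2 mg protein/mL) pre-activated with alamethicin in 0.1 M Tris-HCl/10 mM MgCl₂ pH 7.4, added to dried residue of 0.2 mg/mL compound solution; cofactors UDPGA 5 mM, NADPH 1.3 mM, G6P 3.3 mM, G6PD 0.5 U/mL. 37 °C, 60 min; stopped with methanol plus internal standards. Supernatant analysed by online-extraction UPLC on C18 with Q-TOF MS, ESI+.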
Structure (SMILES),inhibition [1],inhibition [2],inhibition [3],inhibition [4],inhibition [5],inhibition [6],inhibition [7],Activity [8],Activity [9],Activity [10],inhibition in vivo at 2.5 mg/kg [11],Activity [12],inhibition in vivo at 2.5 mg/kg [13],Drug metabolism [14]
O=C(NCc1ccc(Cl)cc1Cl)[C@@H]1CCC(=O)N1c1cccs1,Active,Active,Active,inactive,Active,Active,inactive,50%,Active,Active,31%,Active,42 to 50%,Metabolite_Detected
O=C(NCc1ccc(Cl)cc1Cl)[C@@H]1CCC(=O)N1c1ccsc1,Active,Active,Active,inactive,Active,Active,inactive,,,,,,,

# — ChEMBL document CHEMBL4627246, “Pyroglutamide-Based P2X7 Receptor Antagonists Targeting Inflammatory Bowel Disease” (J Med Chem, 2020)
